# Assays:
# [1] = test system: Aspergillus lentulus; test: Antimicrobial activity against Aspergillus lentulus isolate CNM-CM-4387 obtained from sputum of patient after 48 hrs by broth microdilution method; type: functional; conditions: isolate CNM-CM-4387, 48 h
# In short: (§1)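 CLSI M38-A broth microdilution with modifications: RPMI 1640 with L-glutamine, 2% glucose, buffered to pH 7 with 0.165 M MOPS. Inoculum of 1 × 10^5 to 5 × 10^5 CFU/ml from 3- to 5-day-old cultures. Incubated 35°C, 48 h, humid. Visual reading with a mirror. MIC is complete growth inhibition; echinocandin MEC is hyphal morphological alteration. Azoles 8 to 0.015 μg/ml; others 16 to 0.03 μg/ml.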
# [2] = test system: Neosartorya hiratsukae; test: Antimicrobial activity against Neosartorya hiratsukae isolate CNM-CM-3764 obtained from oropharyngeal exudate of patient after 48 hrs by broth microdilution method; type: functional; conditions: Aspergillus hiratsukae, isolate CNM-CM-3764, 48 h; in short: as §1
# [3] = test system: Neosartorya hiratsukae; test: Antimicrobial activity against Neosartorya hiratsukae isolate CNM-CM-4328 obtained from cornea of patient after 48 hrs by broth microdilution method; type: functional; conditions: Aspergillus hiratsukae, isolate CNM-CM-4328, Cornea; in short: as §1
# [4] = test system: Neosartorya pseudofischeri; test: Antimicrobial activity against Neosartorya pseudofischeri isolate CNM-CM-4060 obtained from sputum of patient after 48 hrs by broth microdilution method; type: functional; conditions: Aspergillus thermomutatus
# In short: (§2)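 CLSI M38-A broth microdilution with modifications: RPMI 1640 with L-glutamine, MOPS-buffered to pH 7, plus 2% glucose. Inoculum 1 × 10^5 to 5 × 10^5 CFU/ml from 3–5-day cultures. Incubated at 35°C for 48 h, humid. Read visually with a mirror. MIC = complete growth inhibition; echinocandin MEC = altered hyphal morphology. QC strain A. fumigatus ATCC 2004305.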
# [5] = test system: Aspergillus lentulus; test: Antimicrobial activity against Aspergillus lentulus isolate CNM-CM-3537 obtained from sputum of patient after 48 hrs by broth microdilution method; type: functional; conditions: isolate CNM-CM-3537, 48 h; in short: as §1
# [6] = test system: Aspergillus fumigatiaffinis; test: Antimicrobial activity against Aspergillus fumigatiaffinis isolate CNM-CM-2280 obtained from sputum of patient after 48 hrs by broth microdilution method; conditions: isolate CNM-CM-2280, 48 h
# [7] = test system: Aspergillus fumigatus; test: Antimicrobial activity against Aspergillus fumigatus ATCC 2004305 after 48 hrs by broth microdilution method; type: functional; conditions: ATCC 2004305, 48 h
# [8] = test system: Aspergillus lentulus; test: Antimicrobial activity against Aspergillus lentulus isolate CNM-CM-4370 obtained from sputum of patient after 48 hrs by broth microdilution method; type: functional; conditions: isolate CNM-CM-4370, 48 h; in short: as §1
# [9] = test system: Neosartorya hiratsukae; test: Antimicrobial activity against Neosartorya hiratsukae isolate CNM-CM-3303 obtained from skin of patient after 48 hrs by broth microdilution method; type: functional; conditions: Aspergillus hiratsukae, isolate CNM-CM-3303, 48 h; in short: as §1
# [10] = test system: Neosartorya pseudofischeri; test: Antimicrobial activity against Neosartorya pseudofischeri isolate CNM-CM-2270 obtained from sputum of patient after 48 hrs by broth microdilution method; type: functional; conditions: Aspergillus thermomutatus, isolate CNM-CM-2270, 48 h; in short: as §2
# [11] = test system: Neosartorya pseudofischeri; test: Antimicrobial activity against Neosartorya pseudofischeri isolate CNM-CM-3914 obtained from nail of patient after 48 hrs by broth microdilution method; type: functional; conditions: Aspergillus thermomutatus, isolate CNM-CM-3914, 48 h; in short: as §2
# [12] = test system: Neosartorya hiratsukae; test: Antimicrobial activity against Neosartorya hiratsukae isolate CNM-CM-3740 obtained from oropharyngeal exudate of patient after 48 hrs by broth microdilution method; type: functional; conditions: Aspergillus hiratsukae, isolate CNM-CM-3740, 48 h; in short: as §1
# [13] = test system: Aspergillus lentulus; test: Antimicrobial activity against Aspergillus lentulus isolate CNM-CM-3599 obtained from sputum of patient after 48 hrs by broth microdilution method; type: functional; conditions: isolate CNM-CM-3599, 48 h; in short: as §1
# [14] = test system: Neosartorya hiratsukae; test: Antimicrobial activity against Neosartorya hiratsukae isolate CNM-CM-3305 obtained from skin of patient after 48 hrs by broth microdilution method; type: functional; conditions: Aspergillus hiratsukae, isolate CNM-CM-3305, 48 h; in short: as §1
# [15] = test system: Aspergillus lentulus; test: Antimicrobial activity against Aspergillus lentulus isolate CNM-CM-4428 obtained from skin of patient after 48 hrs by broth microdilution method; type: functional; conditions: isolate CNM-CM-4428, 48 h; in short: as §1
# [16] = test system: Aspergillus lentulus; test: Antimicrobial activity against Aspergillus lentulus isolate CNM-CM-4330 obtained from sputum of patient after 48 hrs by broth microdilution method; type: functional; conditions: isolate CNM-CM-4330, 48 h; in short: as §1
# [17] = test system: Aspergillus lentulus; test: Antimicrobial activity against Aspergillus lentulus isolate CNM-CM-3134 obtained from sputum of patient after 48 hrs by broth microdilution method; type: functional; conditions: isolate CNM-CM-3134, 48 h; in short: as §1
# [18] = test system: Aspergillus lentulus; test: Antimicrobial activity against Aspergillus lentulus isolate CNM-CM-4415 obtained from sputum of patient after 48 hrs by broth microdilution method; type: functional; conditions: isolate CNM-CM-4415, 48 h; in short: as §1
# [19] = test system: Aspergillus lentulus; test: Antimicrobial activity against Aspergillus lentulus isolate CNM-CM-3364 obtained from bronchoalveolar lavage fluid of patient after 48 hrs by broth microdilution method; type: functional; conditions: isolate CNM-CM-3364, Lung; in short: as §1
# [20] = test system: Aspergillus lentulus; test: Antimicrobial activity against Aspergillus lentulus isolate CNM-CM-1290 obtained from sputum of patient after 48 hrs by broth microdilution method; type: functional; conditions: isolate CNM-CM-1290, 48 h; in short: as §1
# [21] = test system: Aspergillus lentulus; test: Antimicrobial activity against Aspergillus lentulus isolate CNM-CM-4426 obtained from sputum of patient after 48 hrs by broth microdilution method; type: functional; conditions: isolate CNM-CM-4426, 48 h; in short: as §1
# [22] = test system: Aspergillus viridinutans; test: Antimicrobial activity against Aspergillus viridinutans isolate CNM-CM-3147 obtained from oropharyngeal exudate of patient after 48 hrs by broth microdilution method; type: functional; conditions: isolate CNM-CM-3147, 48 h; in short: as §1
# [23] = test system: Aspergillus fumisynnematus; test: Antimicrobial activity against Aspergillus fumisynnematus isolate CNM-CM-4063 obtained from bronchoalveolar aspirate of patient after 48 hrs by broth microdilution method; type: functional; conditions: isolate CNM-CM-4063, Lung; in short: as §1
# [24] = test system: Aspergillus lentulus; test: Antimicrobial activity against Aspergillus lentulus isolate CNM-CM-4420 obtained from nail of patient after 48 hrs by broth microdilution method; type: functional; conditions: isolate CNM-CM-4420, 48 h; in short: as §1
# [25] = test system: Aspergillus lentulus; test: Antimicrobial activity against Aspergillus lentulus isolate CNM-CM-3538 obtained from sputum of patient after 48 hrs by broth microdilution method; type: functional; conditions: isolate CNM-CM-3538, 48 h; in short: as §1
# [26] = test system: Aspergillus viridinutans; test: Antimicrobial activity against Aspergillus viridinutans isolate CNM-CM-4518 obtained from nail of patient after 48 hrs by broth microdilution method; type: functional; conditions: isolate CNM-CM-4518, 48 h; in short: as §1
# [27] = test system: Aspergillus fumigatiaffinis; test: Antimicrobial activity against Aspergillus fumigatiaffinis isolate CNM-CM-3227 obtained from bronchoalveolar lavage fluid of patient after 48 hrs by broth microdilution method; conditions: isolate CNM-CM-3227, Lung
# [28] = test system: Neosartorya pseudofischeri; test: Antimicrobial activity against Neosartorya pseudofischeri isolate CNM-CM-3769 obtained from sputum of patient after 48 hrs by broth microdilution method; type: functional; conditions: Aspergillus thermomutatus; in short: as §2
# [29] = test system: Aspergillus lentulus; test: Antimicrobial activity against Aspergillus lentulus isolate CNM-CM-3583 obtained from sputum of patient after 48 hrs by broth microdilution method; type: functional; conditions: isolate CNM-CM-3583, 48 h; in short: as §1
SMILES,MIC [1] [µg/mL],MIC [2] [µg/mL],MIC [3] [µg/mL],MIC [4] [µg/mL],MIC [5] [µg/mL],MIC [6] [µg/mL],MIC [7] [µg/mL],MIC [8] [µg/mL],MIC [9] [µg/mL],MIC [10] [µg/mL],MIC [11] [µg/mL],MIC [12] [µg/mL],MIC [13] [µg/mL],MIC [14] [µg/mL],MIC [15] [µg/mL],MIC [16] [µg/mL],MIC [17] [µg/mL],MIC [18] [µg/mL],MIC [19] [µg/mL],MIC [20] [µg/mL],also measured
CC[C@@H]([C@H](C)O)n1ncn(-c2ccc(N3CCN(c4ccc(OC[C@@H]5CO[C@@](Cn6cncn6)(c6ccc(F)cc6F)C5)cc4)CC3)cc2)c1=O [POSACONAZOLE],0.25,0.16,0.09,0.29,0.28,1.16,0.03,0.18,0.06,0.31,0.5,0.1,0.5,0.045,0.62,0.12,0.56,0.33,2,0.4,MIC [21]: 0.2 µg/mL; MIC [22]: 0.41 µg/mL; MIC [23]: 0.12 µg/mL; MIC [24]: 0.33 µg/mL; MIC [25]: 0.75 µg/mL; MIC [26]: 0.25 µg/mL; MIC [27]: 0.625 µg/mL; MIC [28]: 0.25 µg/mL; MIC [29]: 0.25 µg/mL
C[C@@H](c1ncncc1F)[C@](O)(Cn1cncn1)c1ccc(F)cc1F [VORICONAZOLE],4,1.66,1.25,3.33,3.5,6.66,0.25,5.33,0.5,3,6.66,1,4,0.375,5,3,6,5.33,5.6,4.5,MIC [21]: 5.33 µg/mL; MIC [22]: 4 µg/mL; MIC [23]: 0.83 µg/mL; MIC [24]: 5.33 µg/mL; MIC [25]: 7.5 µg/mL; MIC [26]: 4 µg/mL; MIC [27]: 5.6 µg/mL; MIC [28]: 3.33 µg/mL; MIC [29]: 3.5 µg/mL

# From ChEMBL document CHEMBL1255284, “Aspergillus section Fumigati: antifungal susceptibility patterns and sequence-based identification” (2008)
